According to publication PMC9453980 (ACS Omega, 2022):

What was measured:
[1] = test system: HeLa cells; assay: RPA foci formation; format: cell-based, human
In short: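 HeLa cells were seeded for 24 h, then treated with test agents for 24 h. They were fixed in 4% paraformaldehyde for 20 min, permeabilized with 0.3% Triton X-100 and blocked in 5% BSA. Cells were stained overnight at 4 °C for RPA2 and γH2AX, then with fluorescent secondaries and DAPI. Automated microscopy scored the percentage of RPA-foci-positive cells.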

[2] = test system: BaPif1 C234A mutant; assay: FP assay of DNA-binding activity, C234A mutant; design: species or system Bacteroides sp. 2-1-16
[3] = test system: BaPif1 C380A mutant; assay: FP assay of DNA-binding activity, C380A mutant; design: species or system Bacteroides sp. 2-1-16
In short: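 FP competition with FAM-labelled DNA in 25 mM Tris-HCl pH 7.5, 5 mM MgCl2 (ex 480/em 520 nm). The C380A point mutant was made by PCR mutagenesis and purified as for wild type, and was compared with wild-type BaPif1. Each protein was held with 50 μM test compound across a range of DTT concentrations to give dose-response curves.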

[4] = test system: BaPif1 C380A mutant; assay: Filtration-dilution reversibility experiment, C380A mutant; format: biochemical, Bacteroides sp. 2-1-16; details: filtration experiments
In short: (§1)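 Reversibility test. Wild-type or C380A BaPif1 at 0.1 mg/mL in ATPase buffer was incubated 30 min with 5% DMSO or 50 μM compound in 5% DMSO. It was concentrated on a 10 kDa cut-off centrifugal filter and the retentate diluted 10-fold with buffer. This was done three times (1000-fold total). Residual ATPase activity was then measured by the luciferase ATP assay and expressed as percent inhibition.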

[5] = molecular target: T1, hPif1-HD (Homo sapiens, UniProt Q9H611); assay: FP assay of DNA-binding activity
T1 sequence (Q9H611 200-641): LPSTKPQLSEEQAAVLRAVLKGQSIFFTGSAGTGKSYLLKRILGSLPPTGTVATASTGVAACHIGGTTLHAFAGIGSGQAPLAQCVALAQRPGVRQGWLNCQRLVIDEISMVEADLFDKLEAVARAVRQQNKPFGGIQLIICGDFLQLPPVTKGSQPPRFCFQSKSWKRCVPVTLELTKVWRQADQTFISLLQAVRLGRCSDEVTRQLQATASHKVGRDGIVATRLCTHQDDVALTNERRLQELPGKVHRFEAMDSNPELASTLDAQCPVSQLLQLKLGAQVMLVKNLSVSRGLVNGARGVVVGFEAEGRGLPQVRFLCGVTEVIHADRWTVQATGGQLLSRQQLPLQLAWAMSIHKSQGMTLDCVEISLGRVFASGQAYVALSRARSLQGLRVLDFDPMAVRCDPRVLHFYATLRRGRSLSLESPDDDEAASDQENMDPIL
In short: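 Fluorescence polarization read at ex 480/em 520 nm. The hPif1 helicase domain (aa200-641, His6-tagged) was at 10 μM with 0.5 μM FAM-labelled DNA and a titration of test compound. Buffer was 25 mM Tris-HCl pH 7.5, 5 mM MgCl2, with no DTT. IC50 was obtained by fitting the binding curves.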

[6] = test system: BaPif1; assay: F-EMSA assay of BaPif1-dT12 interaction; format: binding, Bacteroides sp. 2-1-16
[7] = test system: BaPif1; assay: Filtration-dilution reversibility experiment; format: biochemical, Bacteroides sp. 2-1-16; details: 50 μM compound, three filtration and dilution cycles, 1000-fold dilution
In short: as §1

[8] = molecular target: T1, hPif1-HD; assay: ATPase activity assay; format: biochemical
In short: (§2)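 ATP depletion (luciferase) assay. BaPif1 (GST fusion expressed in E. coli BL21(DE3), tag cleaved) or hPif1 helicase domain (aa200-641, N-terminal His6, E. coli BL21(DE3)), at 0.1 mg/mL. Protein was preincubated with a compound dilution series for 30 min at 25 °C in 20 mM Tris-HCl pH 7.5, 150 mM NaCl, 5 mM MgCl2, 5% DMSO final. 100 nM ssDNA and 100 nM ATP were added, 10 min at 25 °C, then stopped with NaOH. Remaining ATP was read as firefly luciferase luminescence.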

[9] = molecular target: T1, hPif1-HD; assay: Helicase; format: biochemical; details: 20 μM hPif1-HD, 20 bp dsDNA with 5′ dT55 tail
[10] = test system: BaPif1; assay: Helicase; format: biochemical, Bacteroides sp. 2-1-16; details: gel-based titration
[11] = test system: HeLa cells; assay: Western blot of Pif1, RPA2 and γH2AX; format: cell-based, human; details: 10 μM TD combined with 2.5 mM HU
In short: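 HeLa lysates were made in RIPA buffer with protease inhibitor at 4 °C and quantified by BCA. 10−30 μg per lane was run on SDS-PAGE and blotted to PVDF. Membranes were blocked 1 h in 5% milk and probed overnight at 4 °C for Pif1, RPA2, γH2AX and GAPDH (loading control). HRP anti-mouse secondary (1:5000, 1 h) and ECL detection followed.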

[12] = test system: GSK-3β; details: cited from earlier work
[13] = test system: "Cys-conserved" kinases; details: 10 μM TD, panel of 68 kinases; cited from earlier work
[14] = molecular target: BaPif1; assay: ATPase activity assay; format: biochemical, Bacteroides sp. 2-1-16; details: read-out: IC50, inhibition of ATPase activity of BaPif1
In short: as §2

[15] = test system: BaPif1 (Bacteroides sp. 2-1-16); assay: fluorescence polarization

## NC(=O)NO [HU, hydroxyurea]
[1]; 2.5 mM HU
  Induction of RPA foci formation: efficiently induce RPA foci formation

## O=c1sn(-c2cccc3ccccc23)c(=O)n1Cc1ccccc1 [TD, Tideglusib]
[2]
  Sensitivity of C234A mutant to the compound compared with wild-type: little change
[3]
  Sensitivity of C380A mutant to the compound compared with wild-type: less sensitive
[4]
  Reversibility of inhibition of C380A ATPase activity after filtration: reversible
[5]
  IC50: 5.79 ± 0.6 µM
[6]
  Blocking of ssDNA binding to BaPif1 (F-EMSA), in words: could block the binding of single-stranded DNA (ssDNA) to the BaPif1 protein
[7]
  Reversibility of inhibition of BaPif1 ATPase activity after filtration-dilution: irreversible
[8]
  IC50: 2.5 ± 0.1 µM
[1]; 10 μM TD combined with 2.5 mM HU, 24 h
  Reduction of RPA foci formation: 20%
[9]
  Concentration at which helicase activity of hPif1-HD was inhibited: 7.8 µM
[10]
  Concentration at which unwinding (helicase) activity of BaPif1 was inhibited: 4 µM
[11]
  Protein level of Pif1 and RPA: did not alter
  Protein level of γH2AX: slightly decreased
[12]
  Reversibility of GSK-3β inhibition: irreversibly
[13]
  Number of "Cys-conserved" kinases significantly inhibited: 10 of the 26
[14]
  IC50: 2.3 ± 0.13 µM

## TTTTTTTTTTTTTTTTTT [FAM-dT18]
[15]
  Kd: 7 µM
